The source made the active and inactive calls. The rule behind the calls is not given here.
Key:
HCT-116 = assay: Cytotoxicity against human HCT116 cells; assay type: functional, cell-based
Summary of the method: (§1)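 Human colon cancer and leukaemia line panel. Compounds tested from 10^-4 to 10^-8 M, and IC50 values determined.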

HSC-4 [1] = assay: Cytotoxicity against human HSC4 cells after 48 hrs; assay type: functional; settings: HSC-4, 48 h
Summary of the method: (§2)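 Human HSC-2, HSC-3, HSC-4 squamous carcinoma and HL-60 promyelocytic leukaemia cells incubated with compound for 48 h. CC50, the concentration killing 50% of cells, read from a dose–response curve.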

[2] = Cytotoxicity against human HPLF cells after 48 hrs; assay type: cell-based
Summary of the method: (§3)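 Cells were exposed to a dose range for 48 h, following a literature method. CC50 was read from the dose–response curve.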

RPMI-8226 = assay: Cytotoxicity against human RPMI8226 cells; assay type: functional, cell-based; summary of the method: as §1
HL-60(TB) = assay: Cytotoxicity against human HL-60(TB) cells; assay type: functional, cell-based; summary of the method: as §1
[3] = target: T1, ATP-dependent translocase ABCB1 (Homo sapiens, UniProt P08183); assay: Inhibition of human MDR1-mediated multidrug resistant in mouse L5178Y cells at 40 uM treated 10 mins before rhodamine 123 challenge measured after 20 mins relative to control; assay type: cell-based
T1 sequence (P08183 whole entry): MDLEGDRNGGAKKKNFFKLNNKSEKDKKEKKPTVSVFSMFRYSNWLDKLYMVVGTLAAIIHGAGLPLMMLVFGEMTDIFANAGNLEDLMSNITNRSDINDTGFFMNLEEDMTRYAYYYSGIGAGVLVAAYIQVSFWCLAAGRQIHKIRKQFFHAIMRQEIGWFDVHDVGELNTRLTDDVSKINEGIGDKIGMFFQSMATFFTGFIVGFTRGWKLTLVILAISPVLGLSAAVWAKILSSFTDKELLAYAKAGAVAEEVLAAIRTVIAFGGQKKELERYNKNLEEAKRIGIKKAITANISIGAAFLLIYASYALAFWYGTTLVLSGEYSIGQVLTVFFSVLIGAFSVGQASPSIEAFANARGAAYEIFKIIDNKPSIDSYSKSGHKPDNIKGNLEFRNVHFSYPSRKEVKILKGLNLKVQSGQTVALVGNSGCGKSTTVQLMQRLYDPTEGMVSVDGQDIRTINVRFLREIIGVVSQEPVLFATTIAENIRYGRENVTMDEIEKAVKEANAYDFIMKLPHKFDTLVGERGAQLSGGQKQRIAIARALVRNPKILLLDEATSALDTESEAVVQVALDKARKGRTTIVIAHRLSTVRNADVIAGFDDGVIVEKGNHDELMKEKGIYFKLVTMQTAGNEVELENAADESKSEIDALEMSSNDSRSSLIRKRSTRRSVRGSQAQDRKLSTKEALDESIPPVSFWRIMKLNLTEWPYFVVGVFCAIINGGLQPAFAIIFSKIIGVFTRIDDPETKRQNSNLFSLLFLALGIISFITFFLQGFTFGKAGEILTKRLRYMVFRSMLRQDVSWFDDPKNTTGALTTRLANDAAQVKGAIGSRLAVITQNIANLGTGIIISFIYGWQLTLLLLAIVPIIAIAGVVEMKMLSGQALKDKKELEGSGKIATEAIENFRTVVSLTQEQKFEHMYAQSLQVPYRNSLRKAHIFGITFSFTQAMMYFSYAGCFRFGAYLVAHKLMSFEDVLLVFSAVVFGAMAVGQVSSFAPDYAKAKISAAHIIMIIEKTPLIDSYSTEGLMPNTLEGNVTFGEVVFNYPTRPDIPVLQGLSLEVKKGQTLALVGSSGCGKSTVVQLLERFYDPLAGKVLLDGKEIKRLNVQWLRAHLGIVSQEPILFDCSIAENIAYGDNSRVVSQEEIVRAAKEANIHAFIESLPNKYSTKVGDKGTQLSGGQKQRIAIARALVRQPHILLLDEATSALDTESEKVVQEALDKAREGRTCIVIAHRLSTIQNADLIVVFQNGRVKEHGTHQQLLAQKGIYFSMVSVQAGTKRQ
Summary of the method: (§4)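 Compounds in DMSO were added at room temperature to mdr1-transfected and parental L5178Y cells. After 10 min, rhodamine 123 was added, followed by 20 min at 37 °C. Cellular rhodamine fluorescence was measured and expressed as fluorescence activity ratio (FAR); FAR >1 indicates MDR reversal.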

KM12 = assay: Cytotoxicity against human KM12 cells; assay type: functional, cell-based; summary of the method: as §1
COLO 205 = assay: Cytotoxicity against human COLO205 cells; assay type: functional, cell-based; summary of the method: as §1
HSC-2 [4] = assay: Cytotoxicity against human HSC2 cells after 48 hrs; assay type: functional; settings: HSC-2, 48 h; summary of the method: as §2
HSC-4 [5] = assay: Selectivity index, ratio of CC50 for human normal cells to CC50 for human HSC4 cells; assay type: functional
HT-29 = assay: Cytotoxicity against human HT-29 cells; assay type: functional, cell-based; summary of the method: as §1
L1210 = assay: Growth inhibition of mouse L1210 cells; assay type: functional, cell-based
HL-60 [6] = assay: Cytotoxicity against human HL60 cells after 48 hrs; assay type: functional; settings: HL-60, 48 h; summary of the method: as §2
HSC-2 [7] = assay: Selectivity index, ratio of CC50 for human normal cells to CC50 for human HSC2 cells; assay type: functional
HSC-3 [8] = assay: Cytotoxicity against human HSC3 cells after 48 hrs; assay type: functional; settings: HSC-3, 48 h; summary of the method: as §2
CCRF-CEM = assay: Growth inhibition of human CEM cells; assay type: functional, cell-based
[9] = Cytotoxicity against human HGF cells after 48 hrs; assay type: cell-based; summary of the method: as §3
HSC-3 [10] = assay: Selectivity index, ratio of CC50 for human normal cells to CC50 for human HSC3 cells; assay type: functional
[11] = target: T1, ATP-dependent translocase ABCB1; assay: Inhibition of human MDR1-mediated multidrug resistant in mouse L5178Y cells at 4 uM treated 10 mins before rhodamine 123 challenge measured after 20 mins relative to control; assay type: cell-based; summary of the method: as §4
MOLT-4 = assay: Growth inhibition of human Molt4/C8 cells; assay type: functional, cell-based
SW-620 = assay: Cytotoxicity against human SW620 cells; assay type: functional, cell-based; summary of the method: as §1
HCT-15 = assay: Cytotoxicity against human HCT15 cells; assay type: functional, cell-based; summary of the method: as §1
K562 = assay: Cytotoxicity against human K562 cells; assay type: functional, cell-based; summary of the method: as §1
HCC 2998 = assay: Cytotoxicity against human HCC2998 cells; assay type: functional, cell-based; summary of the method: as §1
HL-60 [12] = assay: Selectivity index, ratio of CC50 for human normal cells to CC50 for human HL60 cells; assay type: functional

SMILES	IC50 (HCT-116)	CC50 (HSC-4 [1])	CC50 at 48 h [2]	IC50 (RPMI-8226)	IC50 (HL-60(TB))	Ratio [3]	IC50 (KM12)	CC50 (HSC-2 [4])	Ratio (HSC-4 [5])	growth inhibition (GI) (L1210)	CC50 (HL-60 [6])	Ratio (HSC-2 [7])	CC50 (HSC-3 [8])	growth inhibition (GI) (CCRF-CEM)	CC50 at 48 h [9]	Ratio (HSC-3 [10])	Ratio [11]	growth inhibition (GI) (MOLT-4)	IC50 (SW-620)	Ratio (HL-60 [12])	other results
O=C1/C(=C/c2ccccc2)CN(C(=O)C(=O)N2C/C(=C\c3ccccc3)C(=O)/C(=C/c3ccccc3)C2)C/C1=C\c1ccccc1	0.03 µM	0.2 µM	5.3 µM	0.25 µM	0.2 µM	41.1	0.04 µM	0.085 µM	16.3	Active	0.11 µM	38.4	0.15 µM	Active	3.8 µM	21.7	19.3	Active	0.07 µM	29.6	IC50 (COLO 205): 0.36 µM; IC50 (HT-29): 0.17 µM; IC50 (HCT-15): 0.3 µM; IC50 (K562): 0.2 µM; IC50 (HCC 2998): 0.19 µM
O=C1/C(=C/c2ccccc2)CN(C(=O)CCCCCCC(=O)N2C/C(=C\c3ccccc3)C(=O)/C(=C/c3ccccc3)C2)C/C1=C\c1ccccc1		0.62 µM	17 µM			55.7		0.17 µM	16.8	Active	1.3 µM	61.2	0.21 µM	Active	13 µM	49.5	49.2	Active		8	
O=C1/C(=C/c2ccccc2)CN(C(=O)CCCC(=O)N2C/C(=C\c3ccccc3)C(=O)/C(=C/c3ccccc3)C2)C/C1=C\c1ccccc1		0.19 µM	3.9 µM			73.4		0.071 µM	13	Active	0.39 µM	34.8	0.17 µM	Active	2.9 µM	14.5	50.2	Active		6.33	
O=c1[nH]cc(F)c(=O)[nH]1 [FLUOROURACIL]					> 2510 µM														380 µM		
O=C1/C(=C/c2ccccc2)CN(C(=O)/C=C/C=C/C(=O)N2C/C(=C\c3ccccc3)C(=O)/C(=C/c3ccccc3)C2)C/C1=C\c1ccccc1		6.4 µM	47 µM			44.3		2.6 µM	5.47	Active	7.4 µM	13.5	8.5 µM	Active	39 µM	4.12	48.6	Active		4.73	
O=C1/C(=C/c2ccccc2)CN(C(=O)C#CC(=O)N2C/C(=C\c3ccccc3)C(=O)/C(=C/c3ccccc3)C2)C/C1=C\c1ccccc1	0.12 µM	0.93 µM	13 µM	0.08 µM	0.25 µM	45.7	0.28 µM	0.19 µM	8.46	Active	0.87 µM	41.4	0.49 µM	Active	8.5 µM	16.1	42	Active	0.2 µM	9.05	IC50 (COLO 205): 0.25 µM; IC50 (HT-29): 0.2 µM; IC50 (HCT-15): 0.39 µM; IC50 (K562): 0.3 µM; IC50 (HCC 2998): 0.41 µM
O=C1/C(=C/c2ccccc2)CN(C(=O)/C=C/C(=O)N2C/C(=C\c3ccccc3)C(=O)/C(=C/c3ccccc3)C2)C/C1=C\c1ccccc1	0.13 µM	0.58 µM	22 µM	0.05 µM	0.45 µM	52.9	0.21 µM	0.078 µM	25.7	Active	1.2 µM	191	0.62 µM	Active	17 µM	24	37.2	Active	0.22 µM	12.4	IC50 (COLO 205): 0.56 µM; IC50 (HT-29): 0.25 µM; IC50 (HCT-15): 0.83 µM; IC50 (K562): 0.32 µM; IC50 (HCC 2998): 0.22 µM
N[C@@H](Cc1ccc(N(CCCl)CCCl)cc1)C(=O)O [MELPHALAN]		32 µM						8.7 µM	6.56		1.4 µM	24.1	25 µM			8.4				150	
O=C1/C(=C/c2ccccc2)CN(C(=O)c2cccc(C(=O)N3C/C(=C\c4ccccc4)C(=O)/C(=C/c4ccccc4)C3)c2)C/C1=C\c1ccccc1	0.2 µM	8 µM	46 µM	0.73 µM	2.04 µM	61.3	0.35 µM	3.2 µM	4.54	Active	6.6 µM	11.3	6.3 µM	Active	42 µM	5.76	38.9	Active	0.36 µM	5.5	IC50 (COLO 205): 2.4 µM; IC50 (HT-29): 0.55 µM; IC50 (HCT-15): 1.7 µM; IC50 (K562): 1.55 µM
O=C1/C(=C/c2ccccc2)CN(C(=O)CCC(=O)N2C/C(=C\c3ccccc3)C(=O)/C(=C/c3ccccc3)C2)C/C1=C\c1ccccc1	0.14 µM	0.24 µM	16 µM	0.06 µM	0.27 µM	60	0.3 µM	0.099 µM	38.2	Active	0.41 µM	92.6	0.23 µM	Active	10 µM	39.9	35	Active	0.26 µM	22.4	IC50 (COLO 205): 0.39 µM; IC50 (HT-29): 0.24 µM; IC50 (HCT-15): 0.38 µM; IC50 (K562): 0.22 µM; IC50 (HCC 2998): 0.23 µM

Source: ChEMBL document CHEMBL2010770, “Dimeric 3,5-bis(benzylidene)-4-piperidones: a novel cluster of tumour-selective cytotoxins possessing multidrug-resistant properties” (Eur J Med Chem, 2012)
